Experimental data from different studies.
Target: Ephrin type-B receptor 2 (EPHB2, Homo sapiens, UniProt P29323)
Residues used in one study (P29323 19-1055): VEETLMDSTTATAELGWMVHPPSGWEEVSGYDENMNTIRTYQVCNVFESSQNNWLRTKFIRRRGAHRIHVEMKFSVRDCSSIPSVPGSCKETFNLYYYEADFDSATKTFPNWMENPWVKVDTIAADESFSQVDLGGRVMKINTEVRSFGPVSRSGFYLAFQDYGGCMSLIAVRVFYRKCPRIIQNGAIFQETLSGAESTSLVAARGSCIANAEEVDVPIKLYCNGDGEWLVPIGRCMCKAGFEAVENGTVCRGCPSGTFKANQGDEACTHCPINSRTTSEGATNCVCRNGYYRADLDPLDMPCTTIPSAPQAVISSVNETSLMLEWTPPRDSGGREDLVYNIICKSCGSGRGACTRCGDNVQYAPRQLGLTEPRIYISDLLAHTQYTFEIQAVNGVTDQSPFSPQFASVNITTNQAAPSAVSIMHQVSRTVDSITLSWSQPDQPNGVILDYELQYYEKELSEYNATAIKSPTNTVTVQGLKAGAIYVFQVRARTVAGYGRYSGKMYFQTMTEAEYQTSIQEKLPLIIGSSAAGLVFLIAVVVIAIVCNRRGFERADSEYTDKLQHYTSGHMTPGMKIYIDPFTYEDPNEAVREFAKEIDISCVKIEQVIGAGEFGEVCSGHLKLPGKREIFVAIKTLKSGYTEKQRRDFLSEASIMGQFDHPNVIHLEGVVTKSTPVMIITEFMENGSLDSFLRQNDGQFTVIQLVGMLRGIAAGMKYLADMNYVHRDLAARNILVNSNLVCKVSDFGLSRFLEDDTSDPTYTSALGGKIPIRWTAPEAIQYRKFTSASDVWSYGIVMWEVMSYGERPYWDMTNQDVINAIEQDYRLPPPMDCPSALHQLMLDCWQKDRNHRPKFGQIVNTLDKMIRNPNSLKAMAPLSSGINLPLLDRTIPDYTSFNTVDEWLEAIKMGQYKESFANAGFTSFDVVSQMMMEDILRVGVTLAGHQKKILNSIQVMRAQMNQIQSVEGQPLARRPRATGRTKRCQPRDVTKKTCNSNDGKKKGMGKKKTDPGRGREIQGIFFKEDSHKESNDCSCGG

SMILES	assay	setting	measurement	value
O=C(Nc1ccc(Oc2ccc(F)cc2)cc1)N1CCc2ncccc2[C@H]1c1ccc(F)cc1	cell-free assay, competition with immobilised ligand	1 µM	remaining binding	91%
CN(C)c1ccc(C=C2C(=O)Nc3ccccc32)cc1	cell-free assay	0.5 µM	remaining signal	86.5%
CC/C(=N\NC(=O)NCc1cccc(O)c1)c1ccc(O)c(C)c1O	enzyme activity, inhibitor	0.1 µM	inhibition	1.5%
CCC(=O)N[C@@H]1CC[C@H](C(=O)N(C)c2ccc(-c3nc4ccccc4o3)cc2)C1	cell-free assay, competition with immobilised ligand	1 µM	remaining binding	82%
O=C1NC(=O)c2cc(Nc3ccc(F)cc3)c(Nc3ccc(F)cc3)cc21	cell-free assay	0.5 µM	remaining signal	89.3%
CC(C)(C)c1nc2c(s1)c1nc(N)ncc1c1ccc(NS(=O)(=O)c3c(F)cccc3F)c(F)c12	enzyme activity, inhibitor, radiometric	1 µM	remaining activity	91%
O=C1Nc2ccc(Cl)cc2C1=Cc1cc(Cl)c(O)c(Cl)c1	cell-free assay	0.5 µM	remaining signal	90.9%
CC(=O)c1c(NS(C)(=O)=O)c2cc(-c3ccc(Cl)cc3)c(-c3ccc(Cl)cc3Cl)nc2n(C)c1=O	cell-free assay, competition with immobilised ligand	1 µM	remaining binding	100%
CCCS(=O)(=O)Nc1ccc(F)c(C(=O)c2c[nH]c3ncc(-c4ccc(Cl)cc4)cc23)c1F	enzyme activity, inhibitor	1 µM	inhibition	< 10%
Cc1ccc(C(=O)Nc2ccc(CN3CCN(C)CC3)c(C(F)(F)F)c2)cc1C#Cc1cnc2cccnn12	cell-free assay	23.5 nM	remaining signal	49%
Cc1cnc(NC2CCOCC2)nc1-n1cnc(C(=O)NC(CN)c2cc(F)cc(Cl)c2)c1 (stereo not drawn)	enzyme activity, inhibitor, radiometric	1 µM	remaining activity	96%
Cc1ccc(Nc2nccc(N(C)c3ccc4c(C)n(C)nc4c3)n2)cc1S(N)(=O)=O	enzyme activity, inhibitor	0.3 µM	inhibition	7%
CSc1cccnc1N1CCN(Cc2nc3ccccc3[nH]2)CC1	cell-free assay, competition with immobilised ligand	1 µM	remaining binding	99%
COc1cc2ncnc(Nc3ccc(Oc4ccccc4)cc3C)c2cc1OC	enzyme activity, inhibitor	1 µM	inhibition	25%
COc1cc(Nc2cnc(C#N)c(O[C@H](C)CN(C)C)n2)ncc1-c1cnn(C)c1	enzyme activity, inhibitor, radiometric	1 µM	remaining activity	110%
c1ccc(CNc2nc(N3CCOc4ccccc43)nc3c2CCCC3)cc1	target engagement in cells, inhibitor, chemoproteomics	20 mM	inhibition	2.6%
FC(F)c1nc2ccccc2n1-c1nc(N2CCOCC2)nc(N2CCOCC2)n1	enzyme activity, inhibitor	10 µM	remaining activity	106%
CCCCNc1ncc2c(-c3ccc(F)cc3)nn(C[C@H]3CC[C@H](N)CC3)c2n1	target engagement in cells, inhibitor, chemoproteomics	20 mM	inhibition	94.8%
Cc1nc(C2CCN(C(=O)c3ccc(OC(F)(F)F)cc3N)CC2)c2ncc(N3CCN(C)CC3)cc2n1	cell-free assay, competition with immobilised ligand	1 µM	remaining binding	100%
Oc1cccc(-c2nc(N3CCOCC3)c3oc4ncccc4c3n2)c1	enzyme activity, inhibitor	10 µM	remaining activity	105%
CNC(=O)Nc1ccc2c(c1)CC[C@@]21OC(=O)N(CC(=O)N(Cc2ccc(F)cc2)[C@@H](C)C(F)(F)F)C1=O	cell-free assay, competition with immobilised ligand	1 µM	remaining binding	72%
C#Cc1cccc(Nc2ncnc3cc(OCCOC)c(OCCOC)cc23)c1	cell-free assay	0.5 µM	remaining signal	95.1%
CNC(=O)c1cc2c(Oc3ccc(NC(=O)C4(C(=O)Nc5ccc(F)cc5)CC4)cc3)ccnc2cc1OC	enzyme activity, inhibitor, radiometric	1 µM	inhibition	95%
COc1cc(Cl)c(C(=O)N[C@@H](CN[C@H]2CC[C@@H](N)CC2)Cc2ccc(C#N)cc2)cc1-c1ccc(CN[C@H](C)c2ccc(C)cc2)o1	enzyme activity, inhibitor	1 µM	remaining activity	123%
CCN(CC)CCNC(=O)c1c(C)[nH]c(/C=C2\C(=O)Nc3ccc(F)cc32)c1C	enzyme activity, inhibitor	10 µM	inhibition	90%
Cc1ccc(NC(=O)c2ccc(C)c(C(F)(F)F)c2)cc1C#Cc1nn(C2CCC(O)CC2)c2ncnc(N)c12 (stereo not drawn)	cell-free assay	10 µM	remaining signal	-1%
CN(C(=O)c1ccccc1)c1cc(N(C)c2ccc3c(c2)CCc2ccc(C(=O)NCCN4CCOCC4)cc2C3=O)ccc1F	cell-free assay, competition with immobilised ligand	1 µM	remaining binding	82%
O=C(Nc1cnn(-c2csc(C(=O)NC3COC3)c2)c1)Nc1ccccc1Cl	enzyme activity, inhibitor	5 µM	remaining activity	101%
O=C(Nc1cccnn1)N1CCC(=Cc2cccc(Oc3ccc(C(F)(F)F)cn3)c2)CC1	cell-free assay, competition with immobilised ligand	1 µM	remaining binding	100%
CN(C)C1CCN(CC#Cc2nn(C3CCCC3)c3nc(NCc4ccccc4)ncc23)C1 (stereo not drawn)	enzyme activity, inhibitor, FRET	0.1 µM	inhibition	3%
